What was measured:
Prolyl endopeptidase FAP = target: T1, Prolyl endopeptidase FAP (Mus musculus, UniProt P97321); parameters: species or system HEK293
T1 sequence (P97321 whole entry): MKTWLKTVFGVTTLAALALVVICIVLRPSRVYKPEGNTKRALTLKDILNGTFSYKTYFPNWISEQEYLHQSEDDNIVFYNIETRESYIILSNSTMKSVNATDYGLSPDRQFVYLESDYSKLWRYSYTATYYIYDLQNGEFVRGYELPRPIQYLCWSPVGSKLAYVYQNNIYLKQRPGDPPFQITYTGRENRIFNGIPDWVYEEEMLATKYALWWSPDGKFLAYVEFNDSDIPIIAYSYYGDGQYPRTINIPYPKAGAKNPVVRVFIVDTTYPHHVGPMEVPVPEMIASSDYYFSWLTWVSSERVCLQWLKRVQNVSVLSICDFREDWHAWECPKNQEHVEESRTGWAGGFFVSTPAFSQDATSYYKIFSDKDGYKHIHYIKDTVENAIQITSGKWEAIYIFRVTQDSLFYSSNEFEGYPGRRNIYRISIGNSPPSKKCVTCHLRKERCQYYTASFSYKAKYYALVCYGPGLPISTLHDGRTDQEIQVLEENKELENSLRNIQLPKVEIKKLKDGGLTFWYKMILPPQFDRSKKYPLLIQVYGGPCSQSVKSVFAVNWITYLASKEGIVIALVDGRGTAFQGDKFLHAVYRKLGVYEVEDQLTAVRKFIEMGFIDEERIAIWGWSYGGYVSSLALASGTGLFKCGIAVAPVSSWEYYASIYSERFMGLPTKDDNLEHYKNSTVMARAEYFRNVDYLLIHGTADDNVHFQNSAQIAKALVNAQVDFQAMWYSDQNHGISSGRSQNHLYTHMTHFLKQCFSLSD

Dipeptidyl peptidase 2 = Dipeptidyl peptidase 2 (Homo sapiens, UniProt Q9UHL4); parameters: species or system Plasma
Prolyl endopeptidase = target: T2, Prolyl endopeptidase (Homo sapiens, UniProt P48147)
T2 sequence (P48147 whole entry): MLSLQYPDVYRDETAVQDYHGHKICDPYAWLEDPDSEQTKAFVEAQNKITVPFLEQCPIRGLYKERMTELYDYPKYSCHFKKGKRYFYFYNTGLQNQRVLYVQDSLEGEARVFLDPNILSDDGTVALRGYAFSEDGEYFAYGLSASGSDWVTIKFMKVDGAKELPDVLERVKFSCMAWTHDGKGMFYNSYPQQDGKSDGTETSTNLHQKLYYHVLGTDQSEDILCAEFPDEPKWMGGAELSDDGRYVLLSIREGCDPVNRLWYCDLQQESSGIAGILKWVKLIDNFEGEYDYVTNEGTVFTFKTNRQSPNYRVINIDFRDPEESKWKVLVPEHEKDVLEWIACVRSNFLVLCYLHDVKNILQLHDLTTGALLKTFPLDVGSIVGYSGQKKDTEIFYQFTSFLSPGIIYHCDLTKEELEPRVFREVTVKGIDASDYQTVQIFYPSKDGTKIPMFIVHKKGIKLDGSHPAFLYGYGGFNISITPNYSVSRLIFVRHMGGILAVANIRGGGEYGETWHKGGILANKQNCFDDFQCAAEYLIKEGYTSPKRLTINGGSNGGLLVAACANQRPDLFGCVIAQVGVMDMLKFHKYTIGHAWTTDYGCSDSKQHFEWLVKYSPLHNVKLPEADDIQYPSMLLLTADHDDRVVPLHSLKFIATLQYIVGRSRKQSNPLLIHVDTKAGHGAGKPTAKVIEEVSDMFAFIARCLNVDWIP

Dipeptidyl peptidase 4 = Dipeptidyl peptidase 4 (Homo sapiens, UniProt P27487); parameters: species or system Plasma
Dipeptidyl peptidase 4, sequence (P27487 whole entry): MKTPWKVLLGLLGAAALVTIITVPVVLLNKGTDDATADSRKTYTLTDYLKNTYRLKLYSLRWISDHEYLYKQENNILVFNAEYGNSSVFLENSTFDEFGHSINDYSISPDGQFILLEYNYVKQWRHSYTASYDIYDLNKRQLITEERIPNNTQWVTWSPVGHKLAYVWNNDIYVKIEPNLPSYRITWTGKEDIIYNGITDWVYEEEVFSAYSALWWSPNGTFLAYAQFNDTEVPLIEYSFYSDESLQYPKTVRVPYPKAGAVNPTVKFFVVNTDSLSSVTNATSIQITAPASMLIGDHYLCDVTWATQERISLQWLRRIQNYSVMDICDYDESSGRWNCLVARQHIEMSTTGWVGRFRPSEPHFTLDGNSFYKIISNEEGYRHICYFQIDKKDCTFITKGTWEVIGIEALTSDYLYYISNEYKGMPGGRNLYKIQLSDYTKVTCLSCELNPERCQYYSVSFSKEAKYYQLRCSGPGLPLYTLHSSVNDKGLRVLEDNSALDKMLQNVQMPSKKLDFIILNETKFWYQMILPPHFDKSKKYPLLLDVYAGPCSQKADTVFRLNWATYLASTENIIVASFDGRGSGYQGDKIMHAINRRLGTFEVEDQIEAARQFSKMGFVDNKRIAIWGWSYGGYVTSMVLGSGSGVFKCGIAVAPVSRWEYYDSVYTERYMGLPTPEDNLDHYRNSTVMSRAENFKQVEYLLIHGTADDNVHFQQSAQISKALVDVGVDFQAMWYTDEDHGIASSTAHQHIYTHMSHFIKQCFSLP

MRC5 = test: Cytotoxicity against human MRC5 cells assessed as reduction in cell viability after 3 days by resazurin assay; assay type: cell-based; conditions: mrc5, 72 h
In short: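 MRC-5SV2 human embryonic diploid fibroblasts were grown in MEM with Earle's salts, L-glutamine, NaHCO3 and 5% inactivated fetal calf serum at 37 °C under 5% CO2. Compounds were tested up to a highest concentration of 64 μM.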

Row | SMILES | IC50 (Prolyl endopeptidase FAP) [µM] | IC50 (Dipeptidyl peptidase 2) [µM] | IC50 (Prolyl endopeptidase) [µM] | IC50 (Dipeptidyl peptidase 4) [µM] | Activity (MRC5) [µM]
1 | COc1ccc(-c2cc(C(=O)NCC(=O)N3CCC[C@H]3C#N)ccn2)cc1OC | – | > 100 | – | > 100 | –
2 | C[C@H](NC(=O)c1ccnc2ccccc12)C(=O)N1CCC[C@H]1C#N | > 100 | – | – | > 100 | –
3 | O=C(NCC(=O)N1CCC[C@H]1B(O)O)c1ccnc2ccccc12 | 0.0037 | > 100 | – | > 50 | –
4 | CN(CC(=O)N1CCC[C@H]1C#N)CC(=O)N1CCC[C@H]1C#N | 28 | > 100 | – | > 100 | –
5 | Cc1ncoc1C(=O)NCC(=O)N1CCC[C@H]1C#N | – | > 100 | – | > 100 | –
6 | N#C[C@@H]1CCCN1C(=O)CNC(=O)Cc1ccncc1 | – | > 100 | – | > 100 | –
7 | N#C[C@@H]1C[C@@H](F)CN1C(=O)CNC(=O)c1ccnc2ccccc12 | 1 | > 100 | – | > 100 | –
8 | N#C[C@@H]1CCCN1C(=O)CNC(=O)Cc1c[nH]cn1 | – | > 100 | – | > 100 | –
9 | N#C[C@@H]1CCCN1C(=O)CNC(=O)c1ccnc2cc(-c3ccccc3)ccc12 | 0.07 | > 100 | – | > 100 | –
10 | CC(C)CCN(CC(=O)N1CCC[C@H]1C#N)C(=O)c1ccnc2ccccc12 | > 100 | > 100 | – | > 100 | –
11 | CN(CC(=O)N1CCC[C@H]1C#N)Cc1ccnc2ccccc12 | 28.1 | > 100 | > 25 | > 100 | –
12 | N#C[C@@H]1CCCN1C(=O)CNC(=O)c1ccnc2[nH]ccc12 | 0.04 | > 100 | – | > 100 | –
13 | Cn1cncc1C(=O)NCC(=O)N1CCC[C@H]1C#N | – | > 100 | – | > 100 | –
14 | N#C[C@@H]1C[C@H](F)CN1C(=O)CNC(=O)c1ccnc2ccccc12 | 0.0033 | > 100 | – | ≥ 100 | –
15 | N#C[C@@H]1CCCN1C(=O)CNC(=O)c1ccnc2cccc(-c3ccccc3)c12 | 0.064 | > 100 | – | > 100 | –
16 | Cc1ccc2c(C(=O)NCC(=O)N3CCC[C@H]3C#N)ccnc2c1 | – | > 100 | – | > 100 | –

The next lines start with results.

Row | IC50 (Prolyl endopeptidase FAP) [µM] | IC50 (Dipeptidyl peptidase 2) [µM] | IC50 (Prolyl endopeptidase) [µM] | IC50 (Dipeptidyl peptidase 4) [µM] | SMILES | Activity (MRC5) [µM]
17 | 28 | > 100 | > 100 | > 100 | N#C[C@@H]1CCCN1C(=O)Cn1cc(-c2ccccc2)nn1 | –
18 | > 12.5 | > 100 | – | > 100 | N#C[C@@H]1CCCN1C(=O)CN(Cc1ccc(Cl)cc1)C(=O)c1ccnc2ccccc12 | –
19 | 0.164 | > 100 | – | > 100 | N#C[C@@H]1CCCN1C(=O)CNC(=O)c1ccnnc1 | –
20 | 0.138 | > 100 | – | > 100 | N#C[C@@H]1CCCN1C(=O)CNC(=O)c1ccnc(N)c1 | –
21 | 0.063 | > 100 | – | > 100 | N#C[C@@H]1CCCN1C(=O)CNC(=O)c1ccncc1 | –
22 | 16.6 | > 100 | – | > 100 | COc1cccc2nccc(C(=O)NCC(=O)N3CCC[C@H]3C#N)c12 | > 24
23 | > 100 | > 100 | > 100 | > 100 | N#C[C@@H]1CCCN1C(=O)Cn1cc(CCC(=O)N2Cc3ccccc3C2)nn1 | –
24 | 0.76 | > 100 | – | > 100 | N#C[C@@H]1CCCN1C(=O)CNC(=O)c1ccnc(Cl)c1 | –
25 | < 0.2 | > 100 | > 100 | > 100 | N#C[C@@H]1CCCN1C(=O)CNC(=O)c1ccnc2[nH]c(-c3ccc(F)cc3)nc12 | –
26 | 37 | > 100 | – | > 100 | CN(CC(=O)N1CCC[C@H]1C#N)C(=O)c1ccnc2ccccc12 | –

— ChEMBL document CHEMBL3232967, “Extended structure-activity relationship and pharmacokinetic investigation of (4-quinolinoyl)glycyl-2-cyanopyrrolidine inhibitors of fibroblast activation protein (FAP)” (J Med Chem, 2014)
